Results from ChEMBL document CHEMBL3808334, “Synthesis and in vitro evaluation of novel triazine analogues as anticancer agents and their interaction studies with bovine serum albumin” (Eur J Med Chem, 2016).

Tests used:
[1] = Growth inhibition of human OVCAR4 cells assessed as cell growth at 10 uM incubated for 48 hrs by sulforhodamine B assay; assay type: functional; conditions: OVCAR-4, 48 h, read-out: Activity
[2] = Growth inhibition of human OVCAR8 cells incubated for 48 hrs by sulforhodamine B assay; assay type: functional; conditions: OVCAR-8, 48 h
Outline: (§1)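 Cells were plated at 5,000–40,000 per well according to doubling time and preincubated 24 h at 37 °C in 5% CO2; time-zero plates were then TCA-fixed. Five concentrations (10-fold or ½-log dilutions, DMSO stock) were incubated 48 h. Cells were TCA-fixed, stained with 0.4% SRB and read at 515 nm. GI50 was taken where [(Ti−Tz)/(C−Tz)]×100 = 50.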

[3] = test system: T47D; experiment: Growth inhibition of human T47D cells assessed as cell growth at 10^-8 M incubated for 48 hrs by sulforhodamine B assay; assay type: functional; conditions: read-out: Activity
[4] = test system: MDA-MB-435; experiment: Growth inhibition of human MDA-MB-435 cells incubated for 48 hrs by sulforhodamine B assay; assay type: functional; conditions: MDA-MB-435, 48 h; outline: as §1
[5] = test system: Malme-3M; experiment: Growth inhibition of human MALME-3M cells assessed as cell growth at 10^-7 M incubated for 48 hrs by sulforhodamine B assay; assay type: functional; conditions: read-out: Activity
[6] = Growth inhibition of human UACC257 cells assessed as cell growth at 10 uM incubated for 48 hrs by sulforhodamine B assay; assay type: functional; conditions: UACC-257, 48 h, read-out: Activity
[7] = Growth inhibition of human RPMI8226 cells assessed as cell growth at 10^-5 M incubated for 48 hrs by sulforhodamine B assay; assay type: functional; conditions: RPMI-8226, 48 h, read-out: Activity
[8] = Growth inhibition of human DU145 cells assessed as cell growth at 10^-4 M incubated for 48 hrs by sulforhodamine B assay; assay type: functional; conditions: DU-145, 48 h, read-out: Activity
Outline: (§2)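 Cells seeded at 5,000–40,000/well according to doubling time and preincubated 24 h at 37 °C, 5% CO2. Time-zero plates were TCA-fixed. DMSO concentrate was diluted in medium with 50 µg/ml gentamicin to give five concentrations (10-fold or ½ log steps), then exposed 48 h. Cells were TCA-fixed, stained with 0.4% SRB and read at 515 nm. Percent growth was taken against time-zero and control; GI50, TGI and LC50 derived.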

[9] = test system: NCI-H460; experiment: Growth inhibition of human NCI-H460 cells incubated for 48 hrs by sulforhodamine B assay; assay type: functional; conditions: NCI-H460, 48 h; outline: as §1
[10] = test system: T47D; experiment: Growth inhibition of human T47D cells incubated for 48 hrs by sulforhodamine B assay; assay type: functional; outline: as §1
[11] = Growth inhibition of human MOLT4 cells assessed as cell growth at 10^-6 M incubated for 48 hrs by sulforhodamine B assay; assay type: functional; conditions: MOLT-4, 48 h, read-out: Activity
[12] = Growth inhibition of human SKOV3 cells assessed as cell growth at 10 uM incubated for 48 hrs by sulforhodamine B assay; assay type: functional; conditions: SK-OV-3, 48 h, read-out: Activity
[13] = Growth inhibition of human HOP92 cells assessed as cell growth at 10^-5 M incubated for 48 hrs by sulforhodamine B assay; assay type: functional; conditions: HOP-92, 48 h, read-out: Activity
[14] = Growth inhibition of human RXF393 cells assessed as cell growth at 10^-8 M incubated for 48 hrs by sulforhodamine B assay; assay type: functional; conditions: RXF 393, 48 h, read-out: Activity
[15] = Growth inhibition of human HCT116 cells assessed as cell growth at 10^-8 M incubated for 48 hrs by sulforhodamine B assay; assay type: functional; conditions: HCT-116, 48 h, read-out: Activity; outline: as §2
[16] = target: Albumin (Bos taurus, UniProt P02769); experiment: Binding affinity to bovine serum albumin assessed as enhancement in emission spectra up to 20 uM by fluorescence spectroscopic analysis relative to control; assay type: ADME; conditions: cattle, isolated protein
Outline: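 Fluorescence titration of 10 µM BSA in 0.1 M phosphate buffer pH 7.4 with compound at 0–20 µM, diluted from DMSO stocks. Excitation 280 nm, slit 10 nm, 1 cm quartz cell, 300 K. Changes in the 350 nm Trp emission, new bands near 370–373 nm and isoemissive points are read against BSA alone.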

[17] = Growth inhibition of human Hs 578T cells assessed as cell growth at 10^-7 M incubated for 48 hrs by sulforhodamine B assay; assay type: functional; conditions: read-out: Activity
[18] = test system: A549; experiment: Growth inhibition of human A549/ATCC cells incubated for 48 hrs by sulforhodamine B assay; assay type: functional; conditions: A549, 48 h
Outline: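 Five-dose assay: five concentrations from 10-fold or ½-log serial dilutions. Cells are plated at 5,000–40,000 per well according to doubling time, grown 24 h, then exposed 48 h at 37 °C, 5% CO₂. Fixed with cold 50% TCA (final addition) for 60 min at 4 °C and stained with 0.4% SRB in 1% acetic acid. Bound dye is solubilized in 10 mM Tris base and read at 515 nm. GI₅₀ is where [(Ti−Tz)/(C−Tz)]×100 = 50, with a time-zero plate as Tz.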

[19] = test system: ACHN; experiment: Growth inhibition of human ACHN cells assessed as cell growth at 10 uM incubated for 48 hrs by sulforhodamine B assay; assay type: functional; conditions: read-out: Activity
Outline: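 One-dose screen at 10 µM final. Cells are plated at 5,000–40,000 per well according to doubling time and preincubated 24 h at 37 °C, 5% CO₂. Compound (DMSO stock diluted in medium with 50 µg/ml gentamicin) is then added for 48 h. Growth percent is read by sulforhodamine B staining, absorbance at 515 nm.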

[20] = Growth inhibition of human HCC2998 cells assessed as cell growth at 10^-6 M incubated for 48 hrs by sulforhodamine B assay; assay type: functional; conditions: HCC 2998, 48 h, read-out: Activity; outline: as §2
[21] = test system: HT-29; experiment: Growth inhibition of human HT-29 cells incubated for 48 hrs by sulforhodamine B assay; assay type: functional; conditions: HT-29, 48 h; outline: as §1
[22] = read-out: LC50 (the source's name)
[23] = read-out: pLC50 (the source's name) (converted)

Chain of Albumin (P02769 whole entry): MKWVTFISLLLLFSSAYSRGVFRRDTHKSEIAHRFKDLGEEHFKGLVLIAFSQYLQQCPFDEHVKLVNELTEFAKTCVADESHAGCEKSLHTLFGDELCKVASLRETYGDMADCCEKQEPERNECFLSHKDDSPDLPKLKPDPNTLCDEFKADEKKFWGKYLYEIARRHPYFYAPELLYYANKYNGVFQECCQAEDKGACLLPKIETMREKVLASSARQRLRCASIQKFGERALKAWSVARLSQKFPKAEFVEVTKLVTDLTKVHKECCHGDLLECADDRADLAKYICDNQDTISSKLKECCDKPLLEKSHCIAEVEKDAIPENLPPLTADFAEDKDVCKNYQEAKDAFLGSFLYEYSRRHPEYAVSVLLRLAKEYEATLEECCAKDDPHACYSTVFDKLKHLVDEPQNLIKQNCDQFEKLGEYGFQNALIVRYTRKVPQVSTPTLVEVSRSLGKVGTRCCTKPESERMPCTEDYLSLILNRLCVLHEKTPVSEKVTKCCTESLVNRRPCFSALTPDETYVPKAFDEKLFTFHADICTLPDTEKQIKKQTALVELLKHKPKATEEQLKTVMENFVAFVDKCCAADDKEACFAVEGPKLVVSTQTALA

## c1ccc(-c2nc(Nc3ccc(-c4nc5ccccc5[nH]4)cc3)nc(N3CCOCC3)n2)cc1
[1]
  growth at 10 µM: -47.2%
[2]; read-out: GI50
  GI50: 1720 nM
[2]; [22]
  CC50: 6790 nM
[2]; read-out: TGI
  TGI: 3410 nM
[2]; read-out: pGI50 (converted)
  GI50: 1700 nM
[2]; [23]
  CC50: 6760 nM
[2]; read-out: pTGI (converted)
  TGI: 3390 nM
[3]
  growth at 0.01 µM: 103%
[4]; read-out: GI50
  GI50: 1760 nM
[4]; [22]
  CC50: 6110 nM
[4]; read-out: TGI
  TGI: 3280 nM
[4]; read-out: pGI50 (converted)
  GI50: 1780 nM
[4]; [23]
  CC50: 6170 nM
[4]; read-out: pTGI (converted)
  TGI: 3310 nM
[5]
  growth at 0.1 µM: 131%
[6]
  growth at 10 µM: -56.4%
[7]
  growth at 10 µM: -32%
[8]
  growth at 100 µM: -100%
[9]; read-out: GI50
  GI50: 822 nM
[9]; [22]
  CC50: 6670 nM
[9]; read-out: TGI
  TGI: 2460 nM
[9]; read-out: pGI50 (converted)
  GI50: 813 nM
[9]; [23]
  CC50: 6610 nM
[9]; read-out: pTGI (converted)
  TGI: 2450 nM
[10]; read-out: GI50
  GI50: 1620 nM
[10]; [22]
  CC50: 9020 nM
[10]; read-out: TGI
  TGI: 3820 nM
[10]; read-out: pGI50 (converted)
  GI50: 1620 nM
[10]; [23]
  CC50: 9120 nM
[10]; read-out: pTGI (converted)
  TGI: 3800 nM
[11]
  growth at 1 µM: 65%
[12]
  growth at 10 µM: -30.3%
[13]
  growth at 10 µM: -75%
[14]
  growth at 0.01 µM: 97%
[15]
  growth at 0.01 µM: 99%
[16]
  Activity: 22.78%
[17]
  growth at 0.1 µM: 94%
[18]; read-out: GI50
  GI50: 1950 nM
[18]; [22]
  CC50: 8250 nM
[18]; read-out: TGI
  TGI: 4010 nM
[18]; read-out: pGI50 (converted)
  GI50: 1950 nM
[18]; [23]
  CC50: 8320 nM
[18]; read-out: pTGI (converted)
  TGI: 3980 nM
[19]
  growth at 10 µM: -58.9%
[20]
  growth at 1 µM: 93%
[21]; read-out: GI50
  GI50: 645 nM
[21]; [22]
  CC50: 6450 nM
[21]; read-out: TGI
  TGI: 2190 nM
[21]; read-out: pGI50 (converted)
  GI50: 646 nM
[21]; [23]
  CC50: 6460 nM
[21]; read-out: pTGI (converted)
  TGI: 2190 nM

## Clc1ccc(-c2nc(Nc3ccc(-c4nc5ccccc5[nH]4)cc3)nc(N3CCOCC3)n2)cc1
[1]
  growth at 10 µM: -73.9%
[2]; read-out: GI50
  GI50: 1120 nM
[2]; [22]
  CC50: 6090 nM
[2]; read-out: TGI
  TGI: 2610 nM
[2]; read-out: pGI50 (converted)
  GI50: 1120 nM
[2]; [23]
  CC50: 6030 nM
[2]; read-out: pTGI (converted)
  TGI: 2630 nM
[3]
  growth at 0.01 µM: 99%
[4]; read-out: GI50
  GI50: 596 nM
[4]; read-out: TGI
  TGI: 1860 nM
[4]; read-out: pGI50 (converted)
  GI50: 603 nM
[4]; read-out: pTGI (converted)
  TGI: 1860 nM
[5]
  growth at 0.1 µM: 101%
[6]
  growth at 10 µM: -82.5%
[7]
  growth at 10 µM: -51%
[8]
  growth at 100 µM: -63%
[9]; read-out: GI50
  GI50: 222 nM
[9]; read-out: TGI
  TGI: 491 nM
[9]; read-out: pGI50 (converted)
  GI50: 224 nM
[9]; read-out: pTGI (converted)
  TGI: 490 nM
[10]; read-out: GI50
  GI50: 376 nM
[10]; read-out: TGI
  TGI: 1720 nM
[10]; read-out: pGI50 (converted)
  GI50: 380 nM
[10]; read-out: pTGI (converted)
  TGI: 1740 nM
[11]
  growth at 1 µM: -29%
[12]
  growth at 10 µM: -89.9%
[13]
  growth at 10 µM: -90%
[14]
  growth at 0.01 µM: 100%
[15]
  growth at 0.01 µM: 99%
[16]
  Activity: 49.1%
[17]
  growth at 0.1 µM: 87%
[18]; read-out: GI50
  GI50: 666 nM
[18]; [22]
  CC50: 5540 nM
[18]; read-out: TGI
  TGI: 2130 nM
[18]; read-out: pGI50 (converted)
  GI50: 661 nM
[18]; [23]
  CC50: 5500 nM
[18]; read-out: pTGI (converted)
  TGI: 2140 nM
[19]
  growth at 10 µM: -90.6%
[20]
  growth at 1 µM: 15%
[21]; read-out: GI50
  GI50: 228 nM
[21]; read-out: TGI
  TGI: 523 nM
[21]; read-out: pGI50 (converted)
  GI50: 229 nM
[21]; read-out: pTGI (converted)
  TGI: 525 nM
